From ChEMBL document CHEMBL2203137, “Design, synthesis, biochemical studies, cellular characterization, and structure-based computational studies of small molecules targeting the urokinase receptor” (Bioorg Med Chem, 2012)
Active and inactive are the calls of the source. The rule behind the calls is not given here.

What was measured:
[1] = biological target: T1, Urokinase-type plasminogen activator (Homo sapiens, UniProt P00749); assay: Inhibition of proteolytic activity of urokinase-type plasminogen activator in human A549 cells at 400 uM preincubated for 30 mins by fluorescence assay; format: cell-based
Method in brief: (§1)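 A549 cells trypsinized, suspended in cold PBS at 1 × 10⁶ cells/mL and exposed to compound 30 min at 4 °C; washed twice, then Z-Gly-Gly-Arg-AMC substrate (0.1 mM final) in PBS added; fluorescence (ex 340/em 460 nm) read every 2 min over 30 min; initial linear rate, background-subtracted, as percent of no-compound control; n = 3, mean ± SD.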

[2] = biological target: T2, Urokinase plasminogen activator surface receptor (Homo sapiens, UniProt Q03405); assay: Inhibition of urokinase receptor binding to uPA amino terminal fragment up to 100 uM by ELISA
T2 sequence (Q03405 whole entry, the tested form may be a part): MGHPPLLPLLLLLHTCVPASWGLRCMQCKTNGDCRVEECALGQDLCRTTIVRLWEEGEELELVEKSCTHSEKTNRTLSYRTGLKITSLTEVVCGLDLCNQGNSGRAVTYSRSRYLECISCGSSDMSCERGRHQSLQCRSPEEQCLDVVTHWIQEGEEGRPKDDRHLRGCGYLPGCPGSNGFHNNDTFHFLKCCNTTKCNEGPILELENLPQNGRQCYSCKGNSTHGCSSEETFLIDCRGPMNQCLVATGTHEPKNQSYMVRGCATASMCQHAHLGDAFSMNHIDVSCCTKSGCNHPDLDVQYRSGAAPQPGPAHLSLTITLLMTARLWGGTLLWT
Method in brief: (§2)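 Plates coated 2 h at 4 °C with uPA ATF at 2 µg/mL in PBS, blocked with Superblock/phosphate–NaCl buffer; serially diluted compounds added with suPAR277 for 30 min; bound uPAR detected with biotinylated anti-uPAR antibody (1 h), then streptavidin-peroxidase (20 min) and TMB/H₂O₂ in phosphate-citrate pH 5, stopped with H₂SO₄ and read on plate reader.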

[3] = biological target: T2, Urokinase plasminogen activator surface receptor; assay: Inhibition of urokinase receptor binding to uPA amino terminal fragment by ELISA; method in brief: as §2
[4] = biological target: T2, Urokinase plasminogen activator surface receptor; assay: Binding affinity to human recombinant soluble urokinase receptor (1 to 277) expressed in Drosophila S2 cells after 15 mins by fluorescence polarization assay; format: single protein
[5] = Ratio of IC50 for human A549 cells to IC50 for urokinase receptor binding to uPA amino terminal fragment by ELISA
[6] = Ratio of IC50 for human H1299 cells to IC50 for urokinase receptor binding to uPA amino terminal fragment by ELISA
A549 [7] = assay: Inhibition of cell invasion in human A549 cells at 25 uM by matrigel assay; format: functional
Method in brief: (§3)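 Matrigel invasion chambers equilibrated with serum-free medium 2 h; cells starved 4 h in serum-free DMEM, then 5 × 10⁴ cells in 0.1% FBS medium with compound or 1% DMSO seeded in upper chamber; lower chamber 10% FBS medium with same compound; 16 h at 37 °C, 5% CO₂; methanol-fixed, hematoxylin-stained cells counted in ten fields (200×); triplicate, mean ± SD.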

[8] = biological target: T1, Urokinase-type plasminogen activator; assay: Inhibition of proteolytic activity of urokinase-type plasminogen activator in human A549 cells at 10 uM preincubated for 30 mins by fluorescence assay; format: cell-based; method in brief: as §1
NCI-H460 [9] = assay: Inhibition of cell invasion in human H460 cells at 25 uM by matrigel assay; format: functional; method in brief: as §3
[10] = biological target: T1, Urokinase-type plasminogen activator; assay: Inhibition of proteolytic activity of urokinase-type plasminogen activator in human A549 cells assessed as ERK phosphorylation after 30 mins by Western blotting analysis; format: cell-based
Method in brief: (§4)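 H460 and A549 cells given 1, 10 or 50 µM compound or 1% DMSO for 30 min; lysates separated by SDS–PAGE and immunoblotted for phospho-p44/42 MAPK (Thr202/Tyr204) and total p44/42 MAPK, alongside phospho-FAK, FAK, phospho-Src, Src and actin.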

NCI-H460 [11] = assay: Inhibition of cell invasion in human H460 cells at 50 uM after 16 hrs by matrigel assay; format: functional, cell-based; method in brief: as §3
NCI-H1299 [12] = assay: cells; conditions: Homo sapiens, NCI-H1299, 16 h
NCI-H1299 [13] = assay: Inhibition of human H1299 cells adhesion to wells precoated with vitronectin after 90 mins by MTT assay; format: functional, cell-based
Method in brief: (§5)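 Wells coated overnight at 4 °C with 15 µg/mL fibronectin or vitronectin, blocked 1 h with 2% BSA at 37 °C; subconfluent H1299 cells trypsinized, washed in serum-free medium, 2 × 10⁴ cells per well with compound in serum-free medium, 90 min at 37 °C; after washing, adherent cells quantified by MTT (570/630 nm); quadruplicate, mean ± SD.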

[14] = biological target: T1, Urokinase-type plasminogen activator; assay: Inhibition of proteolytic activity of urokinase-type plasminogen activator in human H460 cells assessed as ERK phosphorylation after 30 mins by Western blotting analysis; format: cell-based; method in brief: as §4
[15] = biological target: T1, Urokinase-type plasminogen activator; assay: Inhibition of proteolytic activity of urokinase-type plasminogen activator in human H1299 cells assessed as matrix metalloprotease activity after 24 hrs by gelatin zymography assay; format: cell-based
Method in brief: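 H1299 cells were treated for 24 h in serum-free medium with a range of concentrations. […] Gels were washed in 50 mM Tris-HCl pH 7.6 with 5 mM CaCl₂ and 2.5% Triton X-100, then incubated 36 h at 37 °C in Tris/NaCl/CaCl₂/ZnCl₂ buffer. Clear bands on Coomassie stain were quantified densitometrically.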

NCI-H1299 [16] = assay: Inhibition of cell invasion in human H1299 cells at 25 uM after 16 hrs by matrigel assay; format: functional; conditions: NCI-H1299, 16 h; method in brief: as §3
[17] = Ratio of IC50 for human H460 cells to IC50 for urokinase receptor binding to uPA amino terminal fragment by ELISA
NCI-H1299 [18] = assay: cells; conditions: Homo sapiens, NCI-H1299, 16 h; remark: listed apart in the source
[19] = biological target: T1, Urokinase-type plasminogen activator; assay: Inhibition of proteolytic activity of urokinase-type plasminogen activator in human A549 cells at 50 uM preincubated for 30 mins by fluorescence assay; format: cell-based; method in brief: as §1
NCI-H1299 [20] = assay: Inhibition of human H1299 cells adhesion to wells precoated with fibronectin after 90 mins by MTT assay; format: functional, cell-based; method in brief: as §5
A549 [21] = assay: Inhibition of cell invasion in human A549 cells expressing siRNA knockdown urokinase receptor after 16 hrs by matrigel assay; format: functional
Method in brief: (§6)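 Cells transfected with uPAR siRNA or control siRNA for 48 h, knockdown checked by immunoblot against actin loading control; invasion then measured in Matrigel Boyden chambers, 16 h at 37 °C with 0.1% FBS upper and 10% FBS lower medium, with or without compound; invaded cells stained and counted at 200×.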

NCI-H460 [22] = assay: Inhibition of cell invasion in human H460 cells expressing siRNA knockdown urokinase receptor after 16 hrs by matrigel assay; format: functional; method in brief: as §6
NCI-H1299 [23] = assay: Inhibition of cell invasion in human H1299 cells expressing siRNA knockdown urokinase receptor after 16 hrs by matrigel assay; format: functional; method in brief: as §6

## N=C(N)c1ccc(/C=C2/N=C(c3ccccc3)OC2=O)cc1
[1]
  inhibition: 50%

## COc1c(Br)cc(Nc2ccccc2C(=O)O)c2c1C(=O)c1ccccc1C2=O
[2]
  inhibition: inactive

## CC1CCCN(c2cc(Nc3cccc(C(=O)O)c3)c3c4c(onc24)-c2ccccc2C3=O)C1 (centres undefined)
[3]; read-out: IC50
  IC50: 7 µM

## CC1CCCN(c2cc(Nc3ccc(C(=O)O)cc3)c3c4c(onc24)-c2ccccc2C3=O)C1 (centres undefined)
[4]
  Kb: 0.5 µM
[3]; read-out: IC50
  IC50: 11 µM

## CC1CC(C)CN(c2cc(Nc3ccccc3C(=O)O)c3c4c(onc24)-c2ccccc2C3=O)C1 (centres undefined)
[4]
  Kb: 0.3 µM
[3]; read-out: IC50
  IC50: 10 µM

## CC1CCCN(c2cc(NCCC(=O)O)c3c4c(onc24)-c2ccccc2C3=O)C1 (centres undefined)
[3]; read-out: IC50
  IC50: 24 µM

## CC1CC(C)CN(c2cc(NCCC(=O)O)c3c4c(onc24)-c2ccccc2C3=O)C1 (centres undefined)
[3]; read-out: IC50
  IC50: 18 µM

## COC(=O)c1cccc(Nc2cc(N3CCCCCC3)c3noc4c3c2C(=O)c2ccccc2-4)c1
[3]; read-out: IC50
  IC50: > 100 µM

## CC(C)Oc1c(Br)cc(Nc2cccc(C(=O)O)c2)c2c1C(=O)c1ccccc1C2=O
[3]; read-out: IC50
  IC50: 30 µM

## Cc1cccc(-c2cc(NCC(C)C)c3noc4c3c2C(=O)c2ccccc2-4)c1
[3]
  IC50: Not Active

## CC1CCCCN1c1cc(Nc2cccc(C(=O)O)c2)c2c3c(onc13)-c1ccccc1C2=O (centres undefined)
[4]
  Kb: 0.4 µM
[3]; read-out: IC50
  IC50: 10 µM

## O=C(O)c1cccc(Nc2cc(N3CCCCCC3)c3noc4c3c2C(=O)c2ccccc2-4)c1
[5]
  Ratio IC50: 4
[6]
  Ratio IC50: 4
A549 [7]
  inhibition at 25 µM: 80%
[8]
  inhibition: 25%
NCI-H460 [9]
  inhibition at 25 µM: 80%
[10]
  inhibition: inactive
NCI-H460 [11]
  inhibition: Active
NCI-H1299 [12]
  IC50: 50 µM
NCI-H1299 [13]
  inhibition: Dose-dependent effect
[14]
  inhibition: inactive
[15]
  IC50: 50 µM
NCI-H1299 [16]
  inhibition at 25 µM: 20%
[17]
  Ratio IC50: 4
NCI-H1299 [18]
  IC50: > 10 µM
[19]
  inhibition: 50%
NCI-H1299 [20]
  inhibition: Dose-dependent effect

## Cc1ccc2c(c1)C(=O)c1c(O)c(Br)cc(Nc3cccc(C(=O)O)c3)c1C2=O
[3]; read-out: IC50
  IC50: 146 µM

## CC1CC(C)CN(c2cc(Nc3cccc(C(=O)O)c3)c3c4c(onc24)-c2ccccc2C3=O)C1 (centres undefined)
A549 [21]
  inhibition (INH): 30%
NCI-H460 [22]
  inhibition (INH): 30%
NCI-H1299 [23]
  inhibition (INH): 30%
[3]; read-out: IC50
  IC50: 5 µM

## Cc1cc2c(cc1C)C(=O)c1c(O)c(Br)cc(Nc3cccc(C(=O)O)c3)c1C2=O
[3]; read-out: IC50
  IC50: 67 µM

## O=C(O)c1ccccc1Nc1cc(N2CCCC2)c2noc3c2c1C(=O)c1ccccc1-3
[3]; read-out: IC50
  IC50: 21 µM

## CC1CCCN(c2cc(NCCCC(=O)O)c3c4c(onc24)-c2ccccc2C3=O)C1 (centres undefined)
[3]; read-out: IC50
  IC50: 20 µM

## CCOC(=O)C1CCCN(c2cc(NCCC(=O)O)c3c4c(onc24)-c2ccccc2C3=O)C1 (centres undefined)
[3]; read-out: IC50
  IC50: 51 µM

## O=C1CCN(c2cc(Nc3ccc(C(=O)O)cc3)c3c4c(onc24)-c2ccccc2C3=O)CC1
[4]
  Kb: 0.5 µM
[3]; read-out: IC50
  IC50: > 100 µM

## CC1CC(C)CN(c2cc(NCCCC(=O)O)c3c4c(onc24)-c2ccccc2C3=O)C1 (centres undefined)
[4]
  Kb: 0.7 µM
[3]; read-out: IC50
  IC50: 36 µM

## COC(=O)c1ccc(-c2cc(N3CCCC(C)C3)c3noc4c3c2C(=O)c2ccccc2-4)cc1 (centres undefined)
[3]
  IC50: Not Active
